Marks after values point to notes of the source that are not given here.
Experiments:
[1] = test system: relapsed and/or refractory lymphoma or MM; assay: Antitumor activity: disease response; assay type: in vivo, human
NQO1 = assay: Whole blood reverse-transcriptase-PCR of NRF-2-regulated genes; assay type: in vivo, human; settings: approximate
Outline: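 Whole blood was collected in PAXgene tubes at screening, at baseline and during cycle 1. Schedule A: day 1 at 4 and 8 h, day 2 pre-dose, day 5. Schedule B: days 1 and 11 at 4, 8 and 23 h, pre-dose days 4 and 11, day 15. Eight genes were assayed by RT-PCR, with ΔCt against four housekeeping genes (18S, B2M, RPLP0, UBC). Percent change = (2^−(post ΔCt − baseline ΔCt) − 1) × 100. Undetermined Ct was set to 40.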

[2] = test system: pevonedistat–NEDD8 adduct; assay: Bone marrow aspirate immunohistochemistry for pevonedistat–NEDD8 adduct; assay type: in vivo, human; settings: one patient treated at 25 mg/m^2, pre-dose and post-dose sample
Outline: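 Patients with marrow involvement received IV pevonedistat over 1 h. Marrow aspirates were taken at screening and 2–6 h after the cycle 1 dose on day 2 (schedule A) or day 4 (schedule B). Aspirates were clotted, formalin-fixed and paraffin-embedded. Adduct-specific antibody was applied 1 h at 37°C, then biotinylated goat anti-rabbit secondary 32 min at room temperature, with DAB detection. Slides were counterstained and whole-slide imaged at 20x.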

[3] = Plasma pharmacokinetics, cycle 1; settings: human, in vivo
CDT-1 = assay: Skin punch biopsy immunohistochemistry, CDT-1; assay type: in vivo, human; settings: 3–6 hours after second dose of cycle 1
Outline: (§1)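 IV infusion over 1 h. 2 mm skin punch biopsies were taken at screening and 3–6 h after the cycle 1 dose on day 2 (schedule A) or day 4 (schedule B). On 5 µm sections, CC1 antigen retrieval ran 20 min. Primary antibody was applied 1 h at room temperature, then alkaline phosphatase secondary 32 min, developed with NBT/BCIP. Slides were counterstained and imaged at 20x. Signal was percent stained area of the basal epithelial region.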

[4] = test system: patients with relapsed and/or refractory lymphoma or MM; assay: Phase I dose escalation: MTD and DLT determination; assay type: in vivo
NRF-2 = assay: Skin punch biopsy immunohistochemistry, NRF-2; assay type: in vivo, human; settings: 19 patients, schedule A 25–147 mg/m^2, after second dose of cycle 1
Outline: as §1

[5] = test system: patients with AML and myelodysplastic syndromes (MDS); settings: same dosing as schedule B (days 1, 4, 8, 11); cited from earlier work

NS(=O)(=O)OC[C@@H]1C[C@@H](n2ccc3c(N[C@H]4CCc5ccccc54)ncnc32)C[C@@H]1O [pevonedistat]
Duration of SD ([1]; 5 MM patients who received ≥5 cycles): 3.22–6.01 months | Duration of SD ([1]; 7 lymphoma patients who received ≥5 cycles): 3.25–9.53 months | Best response in MM patients ([1]; MM patients): best responses of only SD | NQO1 expression in whole blood, maximal change from baseline (NQO1; doses of 25–83 mg/m^2, cycle 1 day 1): 250% to 400% | NQO1 expression in whole blood, maximal change from baseline (NQO1; doses of 110–261 mg/m^2, cycle 1 day 1): 700% to 800% | Pevonedistat–NEDD8 adduct in bone marrow aspirate [2]: not detected | Dose proportionality of mean Cmax and AUC0–24hr [3]: approximate dose-proportional increases | Cmax ([3]; 110 mg/m2): 1683 (28) ng/mL | Tmax ([3]; 110 mg/m2): 1.08 h | Cmax ([3]; 110 mg/m2, Cmax): 1500 ng/mL | Tmax ([3]; 110 mg/m2, Tmax): 1.02 h | AUC0-τ ([3]; 196 mg/m2): 12,367 (13) ^c nghr/mL | Cmax ([3]; 196 mg/m2): 3751 (53) ng/mL | Mean plasma elimination half-life ([3]; 196 mg/m2): 8.5 h | Tmax ([3]; 196 mg/m2): 1.02 (0.9– 1.1) hr | clearance ([3]; 196 mg/m2): 472 mL/min | Cmax ([3]; 196 mg/m2, Cmax): 4560 ng/mL | half-life ([3]; 196 mg/m2, Mean plasma elimination half-life): ~8.5 h | half-life ([3]; 196 mg/m2, Plasma elimination half-life, range): 7.7 to 9.1 h | Tmax ([3]; 196 mg/m2, Tmax): 1.1 h | half-life ([3]; 196 mg/m2, t½ (terminal disposition half-life)): 8.5 h | CDT-1 expression level in skin biopsies vs baseline (CDT-1): increases | DLTs at 261 mg/m^2 ([4]; in vivo): no DLTs were observed | Maximum tolerated dose (MTD) ([4]; schedule A: IV days 1, 2, 8, 9 of 21-day cycles): 110 mg/m^2 | NRF-2 expression in skin, median increase vs baseline (NRF-2): 39.4 fold | NRF-2 expression in skin, range of increase vs baseline (NRF-2): 0–1483 fold | MTD in AML/MDS patients [5]: 83 mg/m^2

Reference: paper PMC5694347 (Clinical cancer research : an official journal of the …, 2015)
